Laboratory results from article PMC7442688 (Nature chemical biology, 2020).

Target: T1, purified mLYPLAL1 (Mus musculus, UniProt Q3UFF7)
T1 sequence (Q3UFF7 1-239): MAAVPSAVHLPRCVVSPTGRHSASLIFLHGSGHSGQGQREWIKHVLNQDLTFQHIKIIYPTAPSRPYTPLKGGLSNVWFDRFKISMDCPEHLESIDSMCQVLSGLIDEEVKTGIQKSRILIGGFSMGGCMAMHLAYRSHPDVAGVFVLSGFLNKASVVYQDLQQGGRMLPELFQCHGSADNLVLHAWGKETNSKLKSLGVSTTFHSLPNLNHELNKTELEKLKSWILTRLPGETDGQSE
Test: NanoDSF thermal stability assay
Format: binding
Details: recombinant mLYPLAL1
How it was run: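 Purified mouse LYPLAL1 (2.3 μM final) in PBS pH 7.4 with varying test compound concentrations (2% DMSO final) in capillaries. Intrinsic-fluorescence nanoDSF over a 20–95°C ramp at 1°C/min. Kd estimated by isothermal analysis of the unfolding data.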

Compound: COc1ccc(S(=O)(=O)n2nc(NCc3ccc(Cl)cc3)nc2N)cc1 [Compound 80, 3-(4-chlorobenzyl)amino-1-((4-methoxyphenyl)sulfonyl)-5-amino-1H-1,2,4-triazole]
- effect on thermal stability of mLYPLAL1: not seen
